From ChEMBL document CHEMBL3867488 (ACS Med Chem Lett, 2016)

Assays:
Albumin = Albumin (Homo sapiens, UniProt P02768); assay: Binding affinity to human serum albumin at 1 uM measured after 4 hrs by equilibrium dialysis method relative to control; type: ADME; settings: for PB: isolated protein, 4 h, 1 µM
[1] = biological target: T1, Oxysterols receptor LXR-beta (Homo sapiens) (UniProt P55055); assay: (§1) Agonist activity at LXR-beta in human whole blood assessed as ABCA1 gene induction by measuring ABCA1 mRNA level after 4 hrs by SYBR-Green dye-based Q-PCR analysis relative to pan agonist 2-(4-(5-(5-cyano-1-(2,4-difluorobenzyl)-6-oxo-4-(trifluoromethyl)-1,6-dihydropyridin-2-yl)thiophen-2-yl)-3-methylphenyl)acetic acid; type: tissue-based
T1 sequence (whole entry): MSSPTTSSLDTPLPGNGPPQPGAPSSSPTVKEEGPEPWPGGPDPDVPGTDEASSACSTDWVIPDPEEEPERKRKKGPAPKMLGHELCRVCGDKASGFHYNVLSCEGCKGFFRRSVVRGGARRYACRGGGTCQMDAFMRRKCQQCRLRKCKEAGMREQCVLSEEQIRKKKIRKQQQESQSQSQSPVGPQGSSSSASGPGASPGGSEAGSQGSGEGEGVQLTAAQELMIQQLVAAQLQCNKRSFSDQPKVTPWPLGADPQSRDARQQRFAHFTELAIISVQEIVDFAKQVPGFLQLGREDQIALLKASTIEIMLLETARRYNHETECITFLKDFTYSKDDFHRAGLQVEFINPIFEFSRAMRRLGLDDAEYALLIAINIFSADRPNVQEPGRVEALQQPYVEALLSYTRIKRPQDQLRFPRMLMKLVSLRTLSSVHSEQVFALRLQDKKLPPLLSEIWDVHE

[2] = biological target: T1, Oxysterols receptor LXR-beta (Homo sapiens); assay: Agonist activity at human LXR-beta expressed in African green monkey CV1 cells measured after 18 to 20 hrs by luciferase reporter gene assay relative to pan agonist 1-(2,4-difluorobenzyl)-2-oxo-6-(4-phenoxyphenyl)-4-(trifluoromethyl)-1,2-dihydropyridine-3-carbonitrile; type: cell-based; settings: CV-1
[3] = biological target: Retinoic acid receptor RXR-alpha/oxysterols receptor LXR-beta (Homo sapiens, UniProt P55055); assay: Displacement of [3H]-24,25-epoxycholesterol from human LXRbeta/RXRalpha expressed in baculovirus infected Sf9 cells by scintillation proximity analysis
Sequence of Retinoic acid receptor RXR-alpha/oxysterols receptor LXR-beta (P19793 whole entry, one chain of several): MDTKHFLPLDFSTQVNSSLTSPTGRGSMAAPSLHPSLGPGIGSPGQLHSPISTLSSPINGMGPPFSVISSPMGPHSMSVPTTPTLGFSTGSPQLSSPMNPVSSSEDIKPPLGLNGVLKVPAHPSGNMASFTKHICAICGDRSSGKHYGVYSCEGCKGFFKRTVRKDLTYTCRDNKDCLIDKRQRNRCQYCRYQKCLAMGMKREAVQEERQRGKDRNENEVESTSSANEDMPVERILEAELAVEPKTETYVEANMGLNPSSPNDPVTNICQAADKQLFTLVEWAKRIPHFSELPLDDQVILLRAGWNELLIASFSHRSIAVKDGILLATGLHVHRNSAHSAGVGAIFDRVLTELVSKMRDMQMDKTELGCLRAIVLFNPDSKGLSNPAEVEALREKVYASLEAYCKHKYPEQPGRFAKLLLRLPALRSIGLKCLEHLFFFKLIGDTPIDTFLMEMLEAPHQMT
How it was run: (§2)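 Binding affinity measured using full-length LXRα–RXRα and LXRβ–RXRα heterodimers.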

[4] = biological target: T2, Oxysterols receptor LXR-alpha (Homo sapiens, UniProt Q13133); assay: Agonist activity at human LXR-alpha expressed in African green monkey CV1 cells measured after 18 to 20 hrs by luciferase reporter gene assay relative to pan agonist 1-(2,4-difluorobenzyl)-2-oxo-6-(4-phenoxyphenyl)-4-(trifluoromethyl)-1,2-dihydropyridine-3-carbonitrile; type: cell-based; settings: CV-1, human; read-out: Efficacy
T2 sequence (Q13133 whole entry): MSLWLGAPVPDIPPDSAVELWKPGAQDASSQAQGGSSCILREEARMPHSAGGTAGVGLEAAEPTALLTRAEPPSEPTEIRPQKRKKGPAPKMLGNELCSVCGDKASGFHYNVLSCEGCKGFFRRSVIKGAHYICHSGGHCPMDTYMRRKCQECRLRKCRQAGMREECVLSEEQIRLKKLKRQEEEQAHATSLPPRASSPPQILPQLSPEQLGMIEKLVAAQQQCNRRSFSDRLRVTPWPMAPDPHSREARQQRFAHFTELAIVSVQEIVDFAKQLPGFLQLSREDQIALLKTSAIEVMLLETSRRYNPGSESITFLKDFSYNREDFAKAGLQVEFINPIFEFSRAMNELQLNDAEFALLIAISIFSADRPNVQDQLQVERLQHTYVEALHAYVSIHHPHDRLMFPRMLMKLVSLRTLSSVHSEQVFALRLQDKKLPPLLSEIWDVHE

[5] = biological target: T2, Oxysterols receptor LXR-alpha; assay: Agonist activity at human LXR-alpha expressed in African green monkey CV1 cells measured after 18 to 20 hrs by luciferase reporter gene assay; type: cell-based, CV-1
[6] = biological target: T1, Oxysterols receptor LXR-beta (Homo sapiens); assay: Agonist activity at LXR-beta in human HeLa cells assessed as induction of ABCA1 by beta-galactosidase/luciferase reporter gene assay relative to control; type: cell-based
How it was run: (§3)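 HeLa cells carrying endogenous LXRα and LXRβ receptors, transfected with an ABCA1 LXREx3 reporter construct; agonist-driven reporter induction measured.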

[7] = biological target: Alpha-1-acid glycoprotein 1 (Homo sapiens, UniProt P02763); assay: Binding affinity to human alpha-1-AGP at 1 uM measured after 4 hrs by equilibrium dialysis method relative to control; type: ADME; settings: for fraction unbound at 4 h, 1 µM: human alpha-1-acid glycoprotein, read-out: PB; for PB: isolated protein, 4 h, 1 µM
Sequence of Alpha-1-acid glycoprotein 1 (P02763 whole entry): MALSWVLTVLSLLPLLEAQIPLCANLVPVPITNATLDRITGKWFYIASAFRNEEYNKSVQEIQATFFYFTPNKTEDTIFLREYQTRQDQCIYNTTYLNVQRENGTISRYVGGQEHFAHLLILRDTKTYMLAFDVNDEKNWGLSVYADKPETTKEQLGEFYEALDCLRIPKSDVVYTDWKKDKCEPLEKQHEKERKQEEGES

[8] = biological target: Retinoic acid receptor RXR-alpha/oxysterols receptor LXR-alpha (Homo sapiens, UniProt Q13133); assay: Displacement of [3H]-24,25-epoxycholesterol from human LXRalpha/RXRalpha expressed in baculovirus infected Sf9 cells by scintillation proximity analysis; how it was run: as §2
Sequence of Retinoic acid receptor RXR-alpha/oxysterols receptor LXR-alpha (P19793 whole entry, one chain of several): as the sequence (P19793 whole entry, one chain of several) above

[9] = biological target: T3, Oxysterols receptor LXR-beta (Homo sapiens, UniProt P55055); assay: Agonist activity at LXR-beta in human HeLa cells assessed as induction of ABCA1 by beta-galactosidase/luciferase reporter gene assay; type: cell-based; how it was run: as §3
T3 sequence (P55055 whole entry): T1 sequence (whole entry)

[10] = biological target: T3, Oxysterols receptor LXR-beta; assay: Agonist activity at human LXR-beta expressed in African green monkey CV1 cells measured after 18 to 20 hrs by luciferase reporter gene assay; type: cell-based, CV-1
[11] = biological target: T3, Oxysterols receptor LXR-beta; assay: Agonist activity at LXR-beta in human whole blood assessed as ABCA1 gene induction by measuring ABCA1 mRNA level after 4 hrs by SYBR-Green dye-based Q-PCR analysis; type: tissue-based
[12] = Half life in cynomolgus monkey at 1 mg/kg, iv administered as 10 mins infusion by LC/MS/MS analysis; type: ADME, organism-based, Macaca fascicularis; settings: in vivo
[13] = biological target: T4, Alpha-1-acid glycoprotein (Rattus norvegicus, UniProt P02764); assay: Binding affinity to rat alpha-1-AGP at 1 uM measured after 4 hrs by equilibrium dialysis method relative to control; type: ADME; settings: rat alpha-1-acid glycoprotein, read-out: PB (converted)
T4 sequence (P02764 whole entry): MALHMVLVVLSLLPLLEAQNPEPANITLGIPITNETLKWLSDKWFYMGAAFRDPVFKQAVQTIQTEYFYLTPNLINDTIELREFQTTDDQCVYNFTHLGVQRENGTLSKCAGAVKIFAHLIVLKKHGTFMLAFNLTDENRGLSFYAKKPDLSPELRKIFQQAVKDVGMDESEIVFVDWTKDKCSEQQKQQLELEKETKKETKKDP

[14] = Binding affinity to dog alpha-1-AGP at 1 uM measured after 4 hrs by equilibrium dialysis method relative to control; type: ADME, Canis lupus familiaris; settings: dog alpha-1-acid glycoprotein, read-out: PB (converted)
[15] = Clearance in cynomolgus monkey at 0.2 mg/kg, iv administered as cassette dose by LC/MS/MS analysis; type: ADME, organism-based, Macaca fascicularis; settings: in vivo
[16] = Half life in human plasma; type: ADME, cell-free
How it was run: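 Human plasma half-life was obtained from a clinical single ascending dose PK study.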

[17] = Half life in cynomolgus monkey at 0.2 mg/kg, iv administered as cassette dose by LC/MS/MS analysis; type: ADME, organism-based, Macaca fascicularis; settings: in vivo
[18] = biological target: T1, Oxysterols receptor LXR-beta (Homo sapiens); assay: as §1, with “as ABCG1” for “as ABCA1”; type: tissue-based
[19] = biological target: T3, Oxysterols receptor LXR-beta; assay: Agonist activity at LXR-beta in human whole blood assessed as ABCG1 gene induction by measuring ABCA1 mRNA level after 4 hrs by SYBR-Green dye-based Q-PCR analysis; type: tissue-based
[20] = Half life in cynomolgus monkey at 0.25 mg/kg, iv administered as 10 mins infusion by LC/MS/MS analysis; type: ADME, organism-based, Macaca fascicularis; settings: in vivo
How it was run: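 Cynomolgus monkey intravenous PK, with n = 2 animals at the 0.25 mg/kg dose. Plasma clearance (mL/min/kg) and terminal t1/2 (h) derived from the plasma concentration–time profile.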

Sequence of Albumin (P02768 whole entry): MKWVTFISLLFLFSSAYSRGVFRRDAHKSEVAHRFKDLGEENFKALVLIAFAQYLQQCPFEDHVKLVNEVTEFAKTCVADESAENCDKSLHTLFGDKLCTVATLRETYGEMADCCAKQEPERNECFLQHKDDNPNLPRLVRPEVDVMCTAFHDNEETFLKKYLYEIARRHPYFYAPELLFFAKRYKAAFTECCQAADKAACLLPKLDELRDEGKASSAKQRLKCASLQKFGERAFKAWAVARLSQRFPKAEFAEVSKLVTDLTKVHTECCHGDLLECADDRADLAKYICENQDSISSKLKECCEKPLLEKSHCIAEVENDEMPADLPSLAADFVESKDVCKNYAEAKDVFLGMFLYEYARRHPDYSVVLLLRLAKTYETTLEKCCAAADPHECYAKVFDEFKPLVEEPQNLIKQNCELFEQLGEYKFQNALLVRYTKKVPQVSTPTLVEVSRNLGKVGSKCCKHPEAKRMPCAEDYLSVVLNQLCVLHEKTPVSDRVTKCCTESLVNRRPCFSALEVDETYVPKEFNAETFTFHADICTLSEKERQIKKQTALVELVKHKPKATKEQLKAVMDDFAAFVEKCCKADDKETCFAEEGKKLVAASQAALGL

| SMILES | Efficacy [1] [%] | Efficacy [2] [%] | Ki [3] [nM] | Emax [4] [%] | EC50 [5] [nM] | Efficacy [6] [%] | Ki [8] [nM] | EC50 [9] [nM] | EC50 [10] [nM] | EC50 [11] [nM] | further results |
| --- | --- | --- | --- | --- | --- | --- | --- | --- | --- | --- | --- |
| CC(C)(O)c1cn(-c2ccc(-c3cccc(S(C)(=O)=O)c3)cc2)c(C(C)(C)c2c(Cl)cccc2Cl)n1 | 32 | 41 | 11 | 20 | 99 | 42 | 16 | 18 | 170 | 380 | PB (Albumin): 97.9%; fraction unbound at 4 h, 1 µM [7]: 0.004 to 0.01 |
| CC(C)(O)c1cn(-c2ccc(-c3cccc(S(C)(=O)=O)c3)cc2)c(C(C)(C)c2ccccc2Cl)n1 [BMS-779788] | 55 | – | – | 38 | 220 | 50 | – | 33 | – | 1200 | fraction unbound at 4 h, 1 µM (Albumin; human serum albumin, read-out: PB): 0.028 to 0.03; t1/2 [12]: 7.4 h; fraction unbound at 4 h, 1 µM [13]: 0.08; fraction unbound at 4 h, 1 µM [14]: 0.02; clearance [15]: 2.9 mL/min/kg; half-life [16]: 100 to 200 h; half-life [17]: 8.9 h; Efficacy [18]: 60%; EC50 [19]: 1100 nM; fraction unbound at 4 h, 1 µM [7]: 0.001 |
| CC(C)(O)c1cn(-c2ccc(-c3cc(F)c(CO)c(S(C)(=O)=O)c3)cc2F)c(C(C)(C)c2ccccc2Cl)n1 | 35 | 79 | 18 | 25 | 57 | 29 | 9 | 2 | 50 | 46 | – |
| CC(C)(O)c1cn(-c2ccc(-c3cc(F)c(CO)c(S(C)(=O)=O)c3)cc2F)c(C(C)(C)c2c(F)cccc2Cl)n1 | 33 | 86 | 14 | 15 | 11 | 30 | 70 | 1 | 20 | 41 | – |
| CC(O)c1ccc(-c2ccc(-n3cc(C(C)(C)O)nc3C(C)(C)c3ccccc3Cl)cc2)cc1S(C)(=O)=O (configuration not stated) | 47 | 93 | 40 | 47 | 120 | 68 | 180 | 21 | 220 | 870 | clearance [15]: 5.6 mL/min/kg; half-life [17]: 5.5 h |
| CC(C)(O)c1cn(-c2ccc(-c3ccc(CO)c(S(C)(=O)=O)c3)cc2)c(C(C)(C)c2ccccc2Cl)n1 | 46 | 74 | 13 | 46 | 110 | 56 | 74 | 12 | 170 | 300 | PB (Albumin): 96.1%; PB [7]: 90.2% |
| CC(C)(O)c1cn(-c2ccc(-c3cc(F)c(CO)c(S(C)(=O)=O)c3)cc2Cl)c(C(C)(C)c2c(Cl)cccc2Cl)n1 | 16 | 51 | 48 | 6 | 8 | 12 | 50 | 2 | 27 | 5 | – |

More lines, main results first:

| Efficacy [1] [%] | Efficacy [2] [%] | Ki [3] [nM] | Emax [4] [%] | EC50 [5] [nM] | Efficacy [6] [%] | Ki [8] [nM] | EC50 [9] [nM] | EC50 [10] [nM] | EC50 [11] [nM] | SMILES | further results |
| --- | --- | --- | --- | --- | --- | --- | --- | --- | --- | --- | --- |
| 51 | 54 | 11 | 17 | 69 | 43 | 75 | 5 | 140 | 42 | CC(C)(O)c1cn(-c2ccc(-c3cc(F)c(CO)c(S(C)(=O)=O)c3)cc2)c(Cc2c(Cl)cccc2Cl)n1 | – |
| 43 | 72 | 6 | 25 | 30 | 23 | 38 | 3 | 42 | 15 | CC(C)(O)c1cn(-c2ccc(-c3cc(F)c(CO)c(S(C)(=O)=O)c3)cc2)c(C(C)(C)c2c(Cl)cccc2Cl)n1 | – |
| 72 | 50 | 5 | 39 | 100 | 54 | 31 | 9 | 60 | 300 | CC(C)(O)c1cn(-c2ccc(-c3ccc(CO)c(S(C)(=O)=O)c3)cc2)c(Cc2ccccc2Cl)n1 | t1/2 [20]: 0.8 h |
| 47 | 83 | 10 | 29 | 76 | 43 | 53 | 8 | 72 | 57 | CC(C)(O)c1cn(-c2ccc(-c3cc(F)c(CO)c(S(C)(=O)=O)c3)cc2)c(C(C)(C)c2ccccc2Cl)n1 | PB (Albumin): 95.5%; clearance [15]: 8.4 mL/min/kg; half-life [17]: 5.6 h; PB [7]: 86.6% |
| 28 | 68 | 14 | 13 | 130 | 15 | 81 | 12 | 160 | 43 | CC(C)(O)c1cn(-c2ccc(-c3cc(F)c(CO)c(S(C)(=O)=O)c3)cc2)c(C(C)(C)c2ccccc2F)n1 | – |
| 17 | 67 | 13 | 18 | 12 | 9 | 17 | 2 | 25 | 23 | CC(c1c(Cl)cccc1Cl)c1nc(C(C)(C)O)cn1-c1ccc(-c2cc(F)c(CO)c(S(C)(=O)=O)c2)cc1F (configuration not stated) | – |
